Calls of active or inactive are those of the source. The calls are words filed in the database; no cut-off is given here.

These results are taken from ChEMBL document CHEMBL1147041, “Modulation of human neural stem cell differentiation in Alzheimer (APP23) transgenic mice by phenserine” (2007).

A short description of test [1]: Effect on neuronal differentiation of human neural stem cells transplanted in APP23 transgenic mouse hippocampus CA2 region assessed as increase of beta-3 tubulin+/BrdU+ count at 25 mg/kg/day, ip for 14 days. Conditions: route intraperitoneal. Format: functional, Neural stem cell. Put shortly:
(§1)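 Mice received daily i.p. drug or saline for 14 days. BrdU-labelled (3 µM, 48 h) fetal human neural stem cells, ≈105 cells, were then injected into the right lateral ventricle with no immunosuppression. Daily injections resumed for 1 week after a 2-day recovery. At 6 weeks, 20 µm coronal sections from paraformaldehyde-perfused brains were double-stained for BrdU plus GFAP or β-III tubulin. Cells were counted bilaterally at ×400 on 4–6 sections per mouse, n = 6–7 per group, and compared by ANOVA.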

Test [2] is described as follows: Effect on neuronal differentiation of human neural stem cells transplanted in APP23 transgenic mouse motor cortex region assessed as increase of beta-3 tubulin+/BrdU+ count at 25 mg/kg/day, ip for 14 days. The test is classed as functional, Neural stem cell. Conditions: route intraperitoneal. Put shortly:
as §1

The nature of test [3]: Effect on neuronal differentiation of human neural stem cells transplanted in APP23 transgenic mouse somatosensory region assessed as increase of beta-3 tubulin+/BrdU+ count at 25 mg/kg/day, ip for 14 days. Particulars: route intraperitoneal. Format: functional, Neural stem cell. Summed up:
as §1

Test [4] is described as follows: Effect on neuronal differentiation of human neural stem cells transplanted in wild type mouse hippocampus CA1 region assessed as increase of beta-3 tubulin+/BrdU+ count at 25 mg/kg/day, ip for 14 days. The test is classed as functional, Neural stem cell. Conditions: route intraperitoneal. Summed up: as §1
Test [5] relates to Mus musculus. As to the kind of experiment: Decrease in amyloid precursor protein expression in APP23 transgenic mouse hippocampus at 25 mg/kg/day, ip for 14 days by Western blot relative to control. Format: functional. The arrangement: scale not given: the % may be the effect or the level left. Particulars: route intraperitoneal. For orientation: In western blotting, separated proteins are transferred to a membrane and probed.

For test [6], the system named is Mus musculus. Description: Decrease in amyloid precursor protein expression in APP23 transgenic mouse cerebral cortices at 25 mg/kg/day, ip for 14 days by Western blot relative to control. Format: functional, organism-based.
Test [7] concerns Mus musculus. Description: Decrease in amyloid precursor protein expression in wild type mouse cerebral cortices at 25 mg/kg/day, ip for 14 days by Western blot relative to control. The test is classed as functional, organism-based.
In test [8] the test system is Mus musculus. Description: Decrease in glial fibrillary acidic protein expression in APP23 transgenic mouse hippocampus at 25 mg/kg/day, ip for 14 days by Western blot relative to control. Also noted: scale not given: the % may be the effect or the level left. Conditions: route intraperitoneal. The test is classed as functional.
A short description of test [9]: Effect on glial differentiation of human neural stem cells transplanted in APP23 transgenic mouse hippocampus assessed as reduction of GFAP+/BrdU+ count at 25 mg/kg/day, ip for 14 days by fluorescent immunohistochemistry. Format: functional, Neural stem cell. The arrangement: scale not given: the % may be the effect or the level left. Particulars: route intraperitoneal. Put shortly: as §1

Test [10] is described as follows: Effect on neuronal differentiation of human neural stem cells transplanted in APP23 transgenic mouse hippocampus CA1 region assessed as increase of beta-3 tubulin+/BrdU+ count at 25 mg/kg/day, ip for 14 days. Particulars: route intraperitoneal. The test is classed as functional, Neural stem cell. Put shortly: as §1

Take `CN1CC[C@]2(C)c3cc(OC(=O)Nc4ccccc4)ccc3N(C)C12` (stereo not given in full): the Activity in test [1] turned out to be 32%; in test [2], 32%; in test [3] it was 32%; in test [4], 40%; with Mus musculus [5], 38%; in the test on Mus musculus [8], 36%. Moreover, the results for the Activity in test [9] and in test [10] were 28% and 32%, respectively. Also, the result with Mus musculus [6] and with Mus musculus [7] was Active.
